Values joined by “and” are separate entries in the source; they are usually repeats but may differ in a detail not shown here. Identical values can stand only once. Numbered stars: 1 amine (or outer) side, 2 acyl side, 3 side chain; on linkers, the order of the positions; unused ones are H or OH. Square brackets hold non-standard residues; d marks the D form. Peptide text beside a SMILES is read from it. * marks the point of attachment. NH(CH2CH2O)11C2H4NHBiotinyl = O=C(CCCC[C@@H]1SC[C@@H]2NC(=O)N[C@@H]21)NCCOCCOCCOCCOCCOCCOCCOCCOCCOCCOCCOCCN*; Lys(Me,2-norbornyl) = CN(CCCC[C@H](N)C(=O)O)C1CC2CCC1C2; X10 = CN(CCCC[C@H](N[*:1])C(=O)[*:2])C1C2CC3CC(C2)CC1C3; Benzoyl(4-tBu) = CC(C)(C)c1ccc(C(=O)*)cc1
Experiments:
[1] = molecular target: T1, CBX7 (Mus musculus, UniProt Q8VDS3); assay: Polycomb in-vivo Assay; format: cell-based
T1 sequence (Q8VDS3 2-69 limits assumed): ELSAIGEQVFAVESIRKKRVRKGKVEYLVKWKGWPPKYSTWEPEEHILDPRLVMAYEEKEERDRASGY

[2] = tested on: mESCs; assay: CellTiter-Glo viability assay in mESCs; format: cell-based, mouse; details: 48 hr, at 100 μM
In short: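 Mouse ES cells, 5,000 per well, exposed in technical triplicate for 48 hr at 37°C to a ten-point three-fold dilution series prepared from 50 mM DMSO stocks (0.2% DMSO final). Media-only wells served as negative controls. After equilibrating at room temperature, CellTiter-Glo was added, with 2 min shaking and 10 min settling, then luminescence read.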

[3] = tested on: Polycomb target genes; assay: RT-qPCR mRNA expression in HEK293 cells; format: cell-based, human
In short: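 HEK293 cells were treated with test compounds at 6 µM and 20 µM for 2 days. RNA was reverse-transcribed and Polycomb target transcripts were quantified by qPCR with ~100–150 bp amplicons.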

[4] = molecular target: T2, CBX7 chromodomain (Homo sapiens, UniProt O95931); assay: Electrophoretic mobility shift assay; format: biochemical
T2 sequence (O95931 1-62): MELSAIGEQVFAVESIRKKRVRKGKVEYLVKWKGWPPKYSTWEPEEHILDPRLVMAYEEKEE
In short: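 Buffer: 25 mM Tris-HCl pH 7.4, 100 mM NaCl, 0.05% Tween-20, 2 mM DTT. Compound runs used 150 µM CBX7 with 100 nM FAM-DNA probe and 50 µM test compound (0.3% DMSO); protein-only runs used a three-fold CBX7 series. Binding 20 min on ice. Native 10% Tris-glycine gel at 100 V, 4°C, 90 min in the dark. FAM fluorescence imaged, then Coomassie-stained.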

[5] = tested on: SUZ12 and H3K27me3; assay: Capture ChIP-seq in mESCs, SUZ12 and H3K27me3; format: cell-based, mouse
[6] = tested on: CBX2 chromodomain; assay: Isothermal titration calorimetry; format: binding; details: from ITC Kd values
In short: (§1)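 ITC at 25 °C in 25 mM Tris-HCl pH 7.5, 150 mM NaCl, 2 mM β-mercaptoethanol. Typically 50 µM chromodomain in cell, 0.5 mM test compound in syringe (10:1 kept). Protein quantified by Edelhoch, compound by mass. One 0.2 µl injection then 26 × 1.5 µl injections at 180 s spacing; first point discarded. Kd from one-site nonlinear least-squares fit.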

[7] = tested on: CBX6 chromodomain; assay: Isothermal titration calorimetry; format: binding; details: from ITC Kd values
In short: as §1

[8] = molecular target: T2, CBX7 chromodomain; assay: Fluorescence polarization; format: biochemical
In short: (§2)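 Buffer: 25 mM Tris-HCl pH 7.4, 100 mM NaCl, 0.05% Tween-20, 2 mM DTT; 100 nM FAM-dsDNA or FAM-ANRIL-RNA; 0.2% DMSO; 30 min at RT. Compound titration: eight-point three-fold series from 100 µM with 30 µM CBX7 chromodomain. Ratio mode: CBX7 and test compound co-diluted at fixed 3:1 from 300 µM/100 µM. Polarisation normalised to a no-protein control; α fitted by the Stockton-Ehlert allosteric model.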

[9] = molecular target: T3, CBX7 chromodomain (Homo sapiens, UniProt O95931); assay: Isothermal titration calorimetry; format: binding; details: ITC
T3 sequence (O95931 8-62): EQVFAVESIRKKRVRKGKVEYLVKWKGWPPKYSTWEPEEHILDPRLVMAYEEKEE
In short: as §1

[10] = tested on: CDYL2 chromodomain; assay: Isothermal titration calorimetry; format: binding; details: from ITC Kd values
In short: as §1

[11] = molecular target: T2, CBX7 chromodomain; assay: Fluorescence polarization; format: biochemical; remark: listed apart in the source
In short: as §2

[12] = molecular target: T4, CBX7 (Mus musculus, UniProt Q8VDS3); format: cell-based; details: TetOFF reporter cell line; UNC4976 compared to UNC3866 treatment
T4 sequence (Q8VDS3 1-158): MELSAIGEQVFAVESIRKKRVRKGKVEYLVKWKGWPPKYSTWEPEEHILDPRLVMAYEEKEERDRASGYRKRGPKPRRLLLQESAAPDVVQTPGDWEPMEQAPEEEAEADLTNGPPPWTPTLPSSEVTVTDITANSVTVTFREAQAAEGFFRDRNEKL

[13] = molecular target: T5, CBX7 and RING1B (Mus musculus, UniProt Q8VDS3); assay: ChIP-qPCR / ChIP-seq in mESCs; format: cell-based; details: 4 hours, 20 μM
T5 sequence (Q8VDS3 1-158): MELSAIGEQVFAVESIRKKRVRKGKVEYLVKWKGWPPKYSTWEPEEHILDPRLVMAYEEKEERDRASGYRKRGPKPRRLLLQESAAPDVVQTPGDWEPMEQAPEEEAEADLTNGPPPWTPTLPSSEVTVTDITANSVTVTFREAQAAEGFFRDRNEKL
T5 sequence (Q9CQJ4 2-336 partner limits assumed): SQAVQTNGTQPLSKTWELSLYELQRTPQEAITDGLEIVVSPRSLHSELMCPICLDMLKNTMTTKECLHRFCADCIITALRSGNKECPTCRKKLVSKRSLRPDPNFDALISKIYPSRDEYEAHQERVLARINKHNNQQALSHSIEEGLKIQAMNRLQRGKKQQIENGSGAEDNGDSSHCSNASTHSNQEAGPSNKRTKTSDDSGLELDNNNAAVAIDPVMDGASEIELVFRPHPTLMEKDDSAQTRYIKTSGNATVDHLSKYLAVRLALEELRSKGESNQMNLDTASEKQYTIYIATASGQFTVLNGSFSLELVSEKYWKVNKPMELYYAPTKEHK

[14] = tested on: 120 purified Kme reader domains; assay: Chromatin-associated domain array; format: binding; details: biotinylated ligand, fluorescently tagged streptavidin visualization
[15] = tested on: canonical PRC1 complex; assay: Chemiprecipitation; format: binding, human; details: PC3 cell lysates, western blot
In short: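 PC3 cells in DMEM/F12 plus 10% FBS were grown to 80–90% confluency, trypsinised, PBS-washed twice, and lysed fresh or after flash freezing. Lysates were pulled down with biotinylated test compounds. Beads were boiled in Laemmli buffer at 95 °C for 3 min, with 1% input. Proteins were separated by SDS-PAGE and blotted to PVDF. Primary antibody overnight at 4°C; infrared secondaries (1:10,000).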

[16] = Solubility observed in the Polycomb in-vivo Assay; details: above 30 mM in the Polycomb in-vivo Assay
[17] = molecular target: T6, CBX2 chromodomain (residues 9–66 of NP_005180) (UniProt Q14781-1 9-66); assay: ITC
T6 sequence (looked up): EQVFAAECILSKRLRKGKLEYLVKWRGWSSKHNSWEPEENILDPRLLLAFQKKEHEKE

[18] = molecular target: T7, CBX6 chromodomain (residues 8–65 of NP_055107) (UniProt O95503 8-65); assay: ITC
T7 sequence (looked up): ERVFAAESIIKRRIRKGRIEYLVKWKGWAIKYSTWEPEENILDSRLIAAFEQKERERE

[19] = molecular target: T8, CDYL2 chromodomain (residues 1–75 of NP_689555) (UniProt Q8N8U2 1-75); assay: ITC
T8 sequence (looked up): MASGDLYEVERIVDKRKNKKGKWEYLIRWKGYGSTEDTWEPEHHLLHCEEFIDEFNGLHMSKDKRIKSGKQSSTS

[20] = molecular target: CBX7 chromodomain (UniProt O95931 8-62); assay: fluorescence polarization
[21] = 1:3 ratio of compound to protein titration
[22] = Stockton/Ehlert allosteric binding model, 1:3 compound to CBX7, 100 nM FAM-ANRIL-RNA

Molecule: COC(=O)[C@H](CO)NC(=O)[C@H](CCCCN(C)C1CC2CCC1C2)NC(=O)[C@H](CC(C)C)NC(=O)[C@H](C)NC(=O)[C@H](Cc1ccccc1)NC(=O)c1ccc(C(C)(C)C)cc1 (stereo partly drawn) [UNC4976, methyl N^6-(bicyclo[2.2.1]heptan-2-yl)-N^2-(4-(tert-butyl)benzoyl)-L-phenylalanyl-L-alanyl-L-leucyl-N^6-methyl-L-lysyl-L-serinate] ({Benzoyl(4-tBu)}-FAL[Lys(Me,2-norbornyl)]S-OMe)
- EC50 [1]: 3210 ± 352 nM
- fold more potent than UNC3866 in the CBX7 reporter cell line ([1]; EC50 ratio versus UNC3866): ~ 14 fold and 14 fold
- mESC viability upon compound treatment [2]: weak toxicity
- effect on transcription of Polycomb target genes ([3]; HEK293, 6 μM and 20 μM, 2 days): pronounced increase in transcription
- fold higher expression than UNC3866 treatment at the same concentration ([3]; HEK293, in some cases): 8 fold
- binding to CBX7 by Coomassie stain (higher molecular weight band shifts) ([4]; EMSA gel): showed binding to CBX7
- effect on FAM-dsDNA binding to CBX7 ([4]; EMSA, 150 mM CBX7 and 100 nM FAM-dsDNA probe, 1:3 ratio of compound to CBX7): enhanced FAM-dsDNA binding
- reduction in SUZ12 binding and H3K27me3 [5]: only a mild or insignificant reduction
- selectivity for CBX4/7 over CBX2 [6]: 28 fold
- selectivity for CBX4/7 over CBX6 [7]: 9 fold
- change of fluorescence polarization on compound titration ([8]; 30 μM CBX7 chromodomain, 100 nM FAM-dsDNA): increased polarization
- enhancement in CBX7 affinity for FAM-dsDNA [8, 21]: significant enhancement
- allosteric modulator class of oligonucleotide binding ([8]; FP data fit to the Stockton/Ehlert allosteric binding model): positive allosteric modulator
- α (factor of enhancement of CBX7 affinity for the DNA probe) ([8]; Stockton/Ehlert allosteric binding model, 1:3 compound to CBX7, 100 nM FAM-dsDNA): 4.2
- affinity for CBX4 and CBX7 compared [9]: equipotent affinity
- selectivity for CBX4/7 over CDYL2 [10]: 8 fold
- effect on CBX7 binding to FAM-ANRIL-RNA [11, 21]: promoted enhanced CBX7 binding to RNA
- α (factor of enhancement of CBX7 affinity for the RNA probe) [11, 22]: 4.0
- β (ratio of FP factors between [RNA:CBX7:UNC] and [RNA:CBX7]) [11, 22]: 1.1
- derepression of the GFP reporter gene / maintenance of Polycomb silencing [12]: enhanced
- CBX7 and RING1B binding at PRC1 target TSSs [13]: substantially reduced

Molecule: CC(C)C[C@H](NC(=O)[C@H](C)NC(=O)[C@H](Cc1ccccc1)NC(=O)c1ccc(C(C)(C)C)cc1)C(=O)N[C@@H](CCCCN(C)C1CC2CCC1C2)C(=O)N[C@@H](CO)C(=O)NCCOCCOCCOCCOCCOCCOCCOCCOCCOCCOCCOCCNC(=O)CCCC[C@@H]1SC[C@@H]2NC(=O)N[C@@H]21 (stereo partly drawn) [UNC5355, N-((2S,5S,8S,11S,14S)-11-(4-(bicyclo[2.2.1]heptan-2-yl(methyl)amino)butyl)-14-(hydroxymethyl)-8-isobutyl-5-methyl-3,6,9,12,15,53-hexaoxo-57-((3aS,4S,6aR)-2-oxohexahydro-1H-thieno[3,4-d]imidazol-4-yl)-1-phenyl-19,22,25,28,31,34,37,40,43,46,49-undecaoxa-4,7,10,13,16,52-hexaazaheptapentacontan-2-yl)-4-(tert-butyl)benzamide] ({Benzoyl(4-tBu)}-FAL[Lys(Me,2-norbornyl)]S-{NH(CH2CH2O)11C2H4NHBiotinyl})
- selectivity profile on CADOR microarray [14]: binding interactions were only detected for all five Polycomb CBX chromodomains and a small subset of CDY chromodomains
- pulldown of CBX2 and CBX6 [15]: not detected
- pulldown of canonical PRC1 components (CBX4, CBX7, CBX8, RING1B, BMI1) [15]: all five components previously mentioned were similarly pulled down

Molecule: COC(=O)[C@H](CO)NC(=O)[C@H](CCCCN(C)C1C2CC3CC(C2)CC1C3)NC(=O)[C@H](CC(C)C)NC(=O)[C@H](C)NC(=O)[C@H](Cc1ccccc1)NC(=O)c1ccc(C(C)(C)C)cc1 (stereo partly drawn) [UNC6373, methyl N^6-((1S,3S,5S,7S)-adamantan-2-yl)-N^2-(4-(tert-butyl)benzoyl)-L-phenylalanyl-L-alanyl-L-leucyl-N^6-methyl-L-lysyl-L-serinate] ({Benzoyl(4-tBu)}-FAL[X10]S-OMe)
- EC50 [1]: 1020 ± 175 nM
- solubility in this assay [16]: markedly poor solubility

B1: UNC4976 (peptide)
peptide: FALKS
modifications: N-terminal 4-(tert-butyl)benzoyl cap on Phe1; Lys4 is N6-(bicyclo[2.2.1]heptan-2-yl)-N6-methyl-L-lysine (N6-methyl-N6-norbornyl lysine); C-terminal methyl ester on Ser5
- fold selectivity for CBX4/7 over CBX2 [17]: 28 fold
- fold selectivity for CBX4/7 over CBX6 [18]: 9 fold
- fold selectivity for CBX4/7 over CDYL2 [19]: 8 fold

Molecule: UGGAGUUGCGUUCCA (structured_RNA) [FAM-ANRIL-RNA (ANRIL Loop C) FP probe]
- binding signal [20]: 4 fold affinity (alpha)

From PMC6800648 (Cell chemical biology, 2019)
